“Also recorded” adds a separate entry of the source. Read-outs that look alike come from different tables or passages of the source.
How the values were obtained:
NMDAR [1] = assay: NMDA-induced ion currents, whole-cell voltage-clamp; format: cell-based, rat
[2] = test system: cultured hippocampal neurons; format: cell-based, rat
[3] = test system: cultured hippocampal neurons; assay: NMDA-induced increase in [Na+]c; format: cell-based, rat; conditions: MK801 1 μM, memantine 10 μM, AP-5 20 μM; Suppl. Fig. 4
[4] = test system: cultured hippocampal neurons; assay: Glutamate-induced increase in [Na+]c, fluorescence imaging; format: cell-based, rat; conditions: 25 μM glutamate plus 10 μM glycine; for effect on glutamate-induced increases in [Na+]c: SBFI, 1 μM MK801, 50 μM memantine, 200 μM AP-5; for effect on glutamate-induced increase in [Na+]c: Sodium Green, 10 μM EIPA, 10 μM MK801
[5] = test system: cultured hippocampal neurons; assay: Glutamate-induced plasma membrane depolarization; format: cell-based, rat; conditions: Annine-6plus; 25 μM glutamate plus 10 μM glycine; 1 μM MK801, 50 μM memantine, 200 μM AP-5
Method in brief: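 Rat P1 hippocampal neurons, glia-free, 12–14 DIV, in standard NaCl bath (pH 7.4). Loaded with 4 μM Annine-6plus for 5 min at room temperature; excitation 480 nm, emission >570 nm; F480 expressed as F/F0. Inhibitors in 0.2% DMSO. 142 mM KCl substituted for NaCl at end for full depolarization. Depolarization shown as % resting potential over time; mean ± s.e.m., n=3.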

[6] = test system: cultured hippocampal neurons; assay: NMDA-induced DCD, calcium imaging; format: cell-based, rat; conditions: 30 μM NMDA plus 10 μM glycine; MK801 1 μM, memantine 10 μM, AP-5 20 μM; Suppl. Fig. 3
neurons = conditions: ref Levy and Lipton, 1990; cited from earlier work
NMDAR [7] = assay: NMDA-induced increase in [Ca2+]c, calcium imaging; format: cell-based, rat; conditions: for IC50: read-out: IC50, inhibition of NMDA-induced increases in [Ca2+]c
NCXrev = assay: NCXrev-mediated ion currents, voltage ramp whole-cell patch-clamp; format: cell-based, rat; conditions: 5 mM Ni2+, 10 μM KB-R7943, 10 μM MK801, 50 μM memantine, 50 μM AP-5
[8] = test system: cultured hippocampal neurons; assay: NMDA-induced plasma membrane depolarization; format: cell-based, rat; conditions: 30 μM NMDA plus 10 μM glycine; MK801 1 μM, memantine 10 μM, AP-5 20 μM; Suppl. Fig. 5
[9] = test system: NCXrev (reverse Na+/Ca2+ exchanger); assay: Gramicidin-induced; format: cell-based, rat; conditions: for efficacy of inhibition of gramicidin-induced increase in [Ca2+]c / IC50: 5 μM gramicidin; for efficacy of inhibition of gramicidin-induced increase in [Ca2+]c: 1 μM MK801, 50 μM memantine, 200 μM AP-5 (Fig. 3); for IC50: read-out: IC50, inhibition of gramicidin-induced increase in [Ca2+]c, bath with 5 μM nifedipine and 1 mM ouabain, Suppl. Fig. 6
[10] = test system: cultured hippocampal neurons; conditions: CNQX 10–100 μM; ref Brustovetsky et al., 2011; cited from earlier work
NMDAR [11] = conditions: read-out: IC50, inhibition of NMDAR; ref Brustovetsky et al., 2011; cited from earlier work
forward mode of NCX = assay: Forward mode of NCX; format: cell-based; conditions: authors' unpublished data
[12] = whole-cell voltage-clamp, Suppl. Fig. 2
[13] = rat cultured hippocampal neurons, Suppl. Fig. 1

| SMILES | effect on NMDA-induced ion currents (NMDAR [1]; [12]) | effect on glutamate-induced DCD [2] | effect on [Na+]c elevated after NMDA application [3] | effect on glutamate-induced increases in [Na+]c [4] | effect on glutamate-induced plasma membrane depolarization [5] | effect on DCD induced by NMDA [6] | extent of inhibition of NMDA-induced increases in [Ca2+]c (NMDAR [7]; [13]) | IC50 (NMDAR [7]; [13]) | effect on NCXrev-mediated ion currents (NCXrev) | effect on plasma membrane depolarization induced by NMDA [8] | efficacy of inhibition of gramicidin-induced increase in [Ca2+]c [9] | IC50 [9] | effect on glutamate-induced increase in [Na+]c [4] | effect on forward mode of NCX (forward mode of NCX) | further results |
| --- | --- | --- | --- | --- | --- | --- | --- | --- | --- | --- | --- | --- | --- | --- | --- |
| N[C@H](CCCP(=O)(O)O)C(=O)O [AP-5, D-(−)-2-Amino-5-phosphonopentanoic acid] | inhibited NMDA-induced ion currents | failed to prevent DCD; also recorded: failed to prevent or attenuate | significantly lowered | neither attenuated | nor prevented | completely prevented DCD | completely inhibited | 2200 ± 30 nM | practically without effect | completely prevented | much less efficacious | 2800 ± 700 nM | – | – | neuroprotection against glutamate excitotoxicity (neurons): only moderately effective |
| N#Cc1cc2[nH]c(=O)c(=O)[nH]c2cc1[N+](=O)[O-] [CNQX, 6-cyano-7-nitroquinoxaline-2,3-dione] | – | – | – | – | – | – | – | – | – | – | – | – | – | – | effect on glutamate-induced DCD [10]: had no effect |
| CCN(c1nc(N)c(C(=O)NC(=N)N)nc1Cl)C(C)C [EIPA, 5-(N-ethyl-N-isopropyl)amiloride] | – | failed to prevent or attenuate | – | – | – | – | – | – | – | – | – | – | significantly attenuated | – | effect on NMDA-induced increase in [Ca2+]c (NMDAR [7]; EIPA 10 μM, Suppl. Fig. 9): inhibited neither NMDAR nor NCXrev; effect on gramicidin-induced increase in [Ca2+]c ([9]; EIPA 10 μM, Suppl. Fig. 9): inhibited neither NMDAR nor NCXrev |
| N=C(N)SCCc1ccc(OCc2ccc([N+](=O)[O-])cc2)cc1 [KB-R7943] | – | failed to prevent DCD | – | – | – | – | – | – | strongly attenuated | – | – | – | – | – | IC50 (NMDAR [11]): 13400 ± 3600 nM |
| C[C@]12N[C@H](Cc3ccccc31)c1ccccc12 [MK801] | inhibited NMDA-induced ion currents | completely prevented | significantly lowered | neither attenuated | nor prevented | completely prevented DCD | completely inhibited | 200 ± 40 nM | inhibited | completely prevented | very effectively inhibited | 500 ± 80 nM | failed to prevent or diminish | not affected | – |
| CC12CC3CC(C)(C1)CC(N)(C3)C2 [memantine] | – | completely prevented | significantly lowered | neither attenuated | nor prevented | completely prevented DCD | – | – | inhibited | completely prevented | very effectively inhibited | 17100 ± 240 nM | – | not affected | effect on NMDA-induced ion currents (NMDAR [1]): inhibited NMDA-induced ion currents; extent of inhibition of NMDA-induced increases in [Ca2+]c (NMDAR [7]): completely inhibited; IC50 (NMDAR [7]): 3600 ± 50 nM |
